Values after ≈ are worked out from the molar mass of the structure shown.
How the values were obtained:
A549 = assay: Antiproliferative activity against human A549 cells after 72 hrs by trypan blue exclusion assay; format: functional, cell-based; settings: A549, 72 h
Method in brief: (§1)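 Cells were kept in DMEM with 10% fetal serum and exposed to four concentrations of compound for 72 h at 37 °C in humidified 5% CO₂. They were then stained with 0.25% trypan blue for 20 min, and viable cells were counted by light microscopy. IC₅₀ was derived from separate experiments run in triplicate.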

MCF7 = assay: Antiproliferative activity against human MCF7 cells after 72 hrs by trypan blue exclusion assay; format: functional, cell-based; settings: MCF7, 72 h; method in brief: as §1
[1] = Antiproliferative activity against human skin fibroblast after 72 hrs by trypan blue exclusion assay; format: cell-based; method in brief: as §1
Hepatocyte = assay: Antiproliferative activity against human hepatocytes after 72 hrs by trypan blue exclusion assay; format: cell-based; method in brief: as §1
[2] = Antiproliferative activity against human Hs888Lu cells after 72 hrs by trypan blue exclusion assay; format: cell-based; method in brief: as §1
[3] = Antiproliferative activity against human SVCT-M12 cells after 72 hrs by trypan blue exclusion assay; format: cell-based; settings: SVCT-M12, 72 h; method in brief: as §1
Raji [4] = assay: Inhibition of 12-O-tetradecanoylphorbol-13-acetate-induced EBV-early antigen activation in human Raji cells assessed as EA induction at 1000 molar ratio after 48 hrs by immunofluorescence technique relative to 12-O-tetradecanoylphorbol-13-acetate; format: cell-based; settings: human gammaherpesvirus 4
Method in brief: (§2)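 Raji cells were incubated for 48 h at 37 °C in medium with n-butyric acid (4 mM), TPA (32 pmol) and graded amounts of test compound. Smears were stained for EBV-EA by indirect immunofluorescence, and positive cells were counted among at least 500 cells. Assays were run in triplicate. Activity was expressed relative to the n-butyric acid plus TPA control, set as 100%.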

Raji [5] = assay: Inhibition of 12-O-tetradecanoylphorbol-13-acetate-induced EBV-early antigen activation in human Raji cells assessed as EA induction at 500 molar ratio after 48 hrs by immunofluorescence technique relative to 12-O-tetradecanoylphorbol-13-acetate; format: cell-based; parameters: scale not given: the % may be the effect or the level left; settings: human gammaherpesvirus 4; method in brief: as §2
Raji [6] = assay: Inhibition of 12-O-tetradecanoylphorbol-13-acetate-induced EBV-early antigen activation in human Raji cells assessed as EA induction at 100 molar ratio after 48 hrs by immunofluorescence technique relative to 12-O-tetradecanoylphorbol-13-acetate; format: cell-based; parameters: scale not given: the % may be the effect or the level left; settings: human gammaherpesvirus 4; method in brief: as §2
Raji [7] = assay: Inhibition of 12-O-tetradecanoylphorbol-13-acetate-induced EBV-early antigen activation in human Raji cells assessed as EA induction at 10 molar ratio after 48 hrs by immunofluorescence technique relative to 12-O-tetradecanoylphorbol-13-acetate; format: cell-based; parameters: scale not given: the % may be the effect or the level left; settings: human gammaherpesvirus 4; method in brief: as §2
[8] = Inhibition of 12-O-tetradecanoylphorbol-13-acetate-induced EBV-early antigen activation in human Raji cells after 48 hrs by immunofluorescence technique; format: cell-based, human gammaherpesvirus 4; method in brief: as §2
[9] = Cytotoxicity against human Raji cells assessed as cell viability at 1000 molar ratio after 48 hrs by trypan blue staining; format: cell-based; settings: read-out: Activity
Method in brief: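 Raji cells were exposed for 48 h at 37 °C to n-butyric acid (4 mM), TPA (32 pmol) and test compound, as in the EBV-EA induction setup. Viability of the treated cells was then measured by trypan blue staining.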

[10] = Anticancer activity against DMBA/TPA-induced skin cancer in mouse assessed as incidence of papilloma at 85 nmol administered before TPA challenge measured after 10 weeks; format: functional
Method in brief: (§3)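 Mouse two-stage skin model: DMBA 390 nmol in 0.1 mL acetone applied topically by pipet. One week later, the same skin site was painted with test compound (85 nmol in acetone) or acetone alone, 60 min before TPA (1.7 nmol). Tumor response was scored as the average number of papillomas per mouse and the percentage of mice bearing papillomas.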

[11] = Anticancer activity against DMBA/TPA-induced skin cancer in mouse assessed as incidence of papilloma at 85 nmol administered before TPA challenge measured after 15 weeks; format: functional; method in brief: as §3
[12] = Anticancer activity against DMBA/TPA-induced skin cancer in mouse assessed as incidence of papilloma at 85 nmol administered before TPA challenge measured after 20 weeks; format: functional; method in brief: as §3
[13] = Anticancer activity against DMBA/TPA-induced skin cancer in mouse assessed as number of papillomas per mouse at 85 nmol administered before TPA challenge measured after 20 weeks; format: functional; method in brief: as §3
Bacillus subtilis = assay: Antimicrobial activity against Bacillus subtilis NBRC3134 after 24 hrs by broth dilution method; format: functional; settings: NBRC3134, 24 h
Method in brief: (§4)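 Modified NCCLS broth dilution. A 50 µL aliquot of bacterial cells (10⁶/mL in 0.85% NaCl) was added to 1 mL Mueller-Hinton broth containing compound over a 0.1–100 range.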

Staphylococcus aureus = assay: Antimicrobial activity against Staphylococcus aureus NBRC13276 after 24 hrs by broth dilution method; format: functional; settings: NBRC13276, 24 h; method in brief: as §4
Bacillus mycoides = assay: Antimicrobial activity against Bacillus mycoides ATCC 11778 after 24 hrs by broth dilution method; format: functional; settings: ATCC 11778, 24 h; method in brief: as §4
Escherichia coli = assay: Antimicrobial activity against Escherichia coli ATCC 11775 after 24 hrs by broth dilution method; format: functional; settings: ATCC 11775, 24 h; method in brief: as §4
Pseudomonas aeruginosa = assay: Antimicrobial activity against Pseudomonas aeruginosa NBRC13275 after 24 hrs by broth dilution method; format: functional; settings: NBRC13275, 24 h; method in brief: as §4
Salmonella enteritidis = assay: Antimicrobial activity against Salmonella enteritidis OPS10 after 24 hrs by broth dilution method; format: functional, Salmonella enterica subsp. enterica serovar Enteritidis; settings: Salmonella enterica, OPS10, 24 h; method in brief: as §4
Naganishia albida [14] = assay: Antimicrobial activity against Cryptococcus albidus NBRC0378 after 24 hrs by broth dilution method; format: functional; settings: NBRC0378, 24 h
Aspergillus fumigatus [15] = assay: Antimicrobial activity against Aspergillus fumigatus NBRC4400 after 24 hrs by broth dilution method; format: functional; settings: NBRC4400, 24 h
Paecilomyces variotii [16] = assay: Antimicrobial activity against Paecilomyces variotii NBRC4855 after 24 hrs by broth dilution method; format: functional; settings: NBRC4855, 24 h
Candida albicans = assay: Antimicrobial activity against Candida albicans NBRC1060 after 3-5 days by broth dilution method; settings: NBRC1060, 3-5 days
Penicillium expansum = assay: Antimicrobial activity against Penicillium expansum NBRC8800 after 3-5 days by broth dilution method; settings: NBRC8800, 3-5 days
Saccharomyces cerevisiae [17] = assay: Antimicrobial activity against Saccharomyces cerevisiae NBRC10114 after 3-5 days by broth dilution method; settings: NBRC10114, 3-5 days
PC-3 = assay: Antiproliferative activity against human PC3 cells after 72 hrs by trypan blue exclusion assay; format: functional, cell-based; settings: PC-3, 72 h; method in brief: as §1
Saccharomyces cerevisiae [18] = assay: Antimicrobial activity against Saccharomyces cerevisiae NBRC10114 after 24 hrs by broth dilution method; format: functional; settings: NBRC10114, 24 h
Naganishia albida [19] = assay: Antimicrobial activity against Cryptococcus albidus NBRC0378 after 3-5 days by broth dilution method; settings: NBRC0378, 3-5 days
Aspergillus fumigatus [20] = assay: Antimicrobial activity against Aspergillus fumigatus NBRC4400 after 3-5 days by broth dilution method; settings: NBRC4400, 3-5 days
Paecilomyces variotii [21] = assay: Antimicrobial activity against Paecilomyces variotii NBRC4855 after 3-5 days by broth dilution method; settings: NBRC4855, 3-5 days

Compound	IC50 (A549) [µM]	IC50 (MCF7) [µM]	EC50 [2] [µM]	EC50 [3] [µM]	EA induction relative to TPA control (Raji [4]) [%]	Activity (Raji [5]) [%]	Activity (Raji [6]) [%]	Activity (Raji [7]) [%]	IC50 [8] [mol ratio/32 pmol TPA]	viability at 48 h, 1000 molar ratio [9] [%]	MIC (Bacillus subtilis) [µg/mL]	MIC (Staphylococcus aureus) [µg/mL]	MIC (Bacillus mycoides) [µg/mL]	MIC (Escherichia coli) [µg/mL]	MIC (Pseudomonas aeruginosa) [µg/mL]	MIC (Salmonella enteritidis) [µg/mL]	MIC (Candida albicans) [µg/mL]	MIC (Penicillium expansum) [µg/mL]	MIC (Saccharomyces cerevisiae [17]) [µg/mL]	IC50 (PC-3) [µM]	also measured
C[C@H](O)c1cc2c(o1)C(=O)c1cccc(O)c1C2=O	0.78	0.51	5.51	3.36	0	4.4	16.9	50	33.2	60	0.78 (≈ 3.02 µM)	3.13 (≈ 12.1 µM)	0.78 (≈ 3.02 µM)	> 100	> 100	> 100	25 (≈ 96.8 µM)	25 (≈ 96.8 µM)	3.13 (≈ 12.1 µM)		EC50 [1]: 11.1 µM; EC50 (Hepatocyte): 11.1 µM; Activity [10]: 7%; Activity [11]: 47%; Activity [12]: 67%; Activity [13]: 3.9; MIC (Naganishia albida [14]): 1.56 µg/mL (≈ 6.04 µM); MIC (Aspergillus fumigatus [15]): 12.5 µg/mL (≈ 48.4 µM); MIC (Paecilomyces variotii [16]): 25 µg/mL (≈ 96.8 µM)
C[C@H](O)c1cc2c(o1)C(=O)c1c(O)cccc1C2=O	4.31	2.61	14.6	14.6	7.4	26.5	58.2	80.5	271	60	1.56 (≈ 6.04 µM)	6.25 (≈ 24.2 µM)	1.56 (≈ 6.04 µM)	> 100	> 100	> 100	25 (≈ 96.8 µM)	50 (≈ 194 µM)		1.57	MIC (Saccharomyces cerevisiae [18]): 3.13 µg/mL (≈ 12.1 µM); MIC (Naganishia albida [19]): 1.56 µg/mL (≈ 6.04 µM); MIC (Aspergillus fumigatus [20]): 25 µg/mL (≈ 96.8 µM); MIC (Paecilomyces variotii [21]): 50 µg/mL (≈ 194 µM)
CC1(C)CCC2=C(O1)c1ccccc1C(=O)C2=O [LAPACHONE]	4.21	9.96			4.7	21.7	50.4	73.1	210	50										1.13	
C[C@@H](O)c1cc2c(o1)C(=O)c1cccc(O)c1C2=O					0	9.7	24.7	59.4	38.9	70	0.78 (≈ 3.02 µM)	3.13 (≈ 12.1 µM)	0.78 (≈ 3.02 µM)	> 100	> 100	> 100	25 (≈ 96.8 µM)	25 (≈ 96.8 µM)	3.13 (≈ 12.1 µM)		EC50 [1]: 39.7 µM; EC50 (Hepatocyte): 29.8 µM; Activity [10]: 7%; Activity [11]: 47%; Activity [12]: 67%; Activity [13]: 3.9; MIC (Naganishia albida [14]): 1.56 µg/mL (≈ 6.04 µM); MIC (Aspergillus fumigatus [20]): 12.5 µg/mL (≈ 48.4 µM); MIC (Paecilomyces variotii [21]): 25 µg/mL (≈ 96.8 µM)
C[C@@H]1[C@H](O)[C@@H](C)/C=C/C=C/C=C/C=C/C=C/C=C/C=C/[C@H](O[C@@H]2O[C@H](C)[C@@H](O)[C@H](N)[C@@H]2O)C[C@@H]2O[C@](O)(C[C@@H](O)C[C@@H](O)[C@H](O)CC[C@@H](O)C[C@@H](O)CC(=O)O[C@H]1C)C[C@H](O)[C@H]2C(=O)O [AMPHOTERICIN B]																	1.56 (≈ 1.69 µM)	1.56 (≈ 1.69 µM)	0.78 (≈ 0.844 µM)		MIC (Aspergillus fumigatus [15]): 1.56 µg/mL (≈ 1.69 µM); MIC (Paecilomyces variotii [16]): 0.78 µg/mL (≈ 0.844 µM); MIC (Naganishia albida [19]): 1.56 µg/mL (≈ 1.69 µM)
CC(=O)c1cc2c(o1)C(=O)c1c(O)cccc1C2=O	4.31	2.61	14.6	11.7	0	8.3	27.5	60.3	40.1	70										3	
COc1cc(/C=C/C(=O)CC(=O)/C=C/c2ccc(O)c(OC)c2)ccc1O [CURCUMIN]					8.9	40.3	74.5	95.8	345												
CC(O)c1cc2c(o1)C(=O)c1c(O)cccc1C2=O (racemic)					8.9	28.4	59	84.6	306	60											
CC1(C)S[C@@H]2[C@H](NC(=O)Cc3ccccc3)C(=O)N2[C@H]1C(=O)O [PENICILLIN G]											0.39 (≈ 1.17 µM)	0.39 (≈ 1.17 µM)	1.56 (≈ 4.67 µM)								

Reference: ChEMBL document CHEMBL1152539, “Synthesis and evaluation of bioactive naphthoquinones from the Brazilian medicinal plant, Tabebuia avellanedae” (Bioorg Med Chem, 2009)
